These results are taken from ChEMBL document CHEMBL4513216, “Probing the Open Global Health Chemical Diversity Library for Multistage-Active Starting Points for Next-Generation Antimalarials” (ACS Infect Dis, 2020).

Each structure is given as a SMILES string.

The data set is described as follows: Toxicity liver stage against HepG2, at 10uM. The data set is classed as cell-based. Details: test concentration 10 uM, cell line HepG2-A16-CD81EGFP. Conditions: human, HepG2-A16-CD81EGFP cells; read-out: INHIBITION
An outline of the steps:
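Uninfected HepG2-A16-CD81EGFP cells, 3 × 10^3 per well, 1536-well, plated on prespotted compound at 10 μM final, parasite-free screening media added to match infected plates; puromycin 10 μM positive, DMSO 0.5% negative; run in parallel with 48 h PbLuc assay at 37 °C, 5% CO2; viability by CellTiter-Glo luminescence, normalized to controls.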
Take `CN1CCN(CC2CC2)C(=O)C12CCN(C(=O)c1cnccn1)CC2`: the cytotoxicity at 10 µM turned out to be 7.95%.

Turning to `Cc1ccc(S(=O)(=O)NCCOc2ccc3nnc(C)n3n2)s1`, the cytotoxicity at 10 µM was -6.26%.

Consider `Cn1ccc(C(=O)NC2CCC23CCN(C(=O)c2ccnnc2)CC3)c1` (configuration not stated), for which the cytotoxicity at 10 µM is -72%.

Take `CCN(CC)C(=O)N1CCN(Cc2cnc(C)nc2)[C@H]2CS(=O)(=O)C[C@H]21`: the cytotoxicity at 10 µM was -8.84%.

With `CC(C)c1nnc(NCc2cc3n(n2)CCNC3)s1`, the cytotoxicity at 10 µM was -2.11%.

As to `NC(=O)c1cc(C2CCCN(C(=O)CCc3cscn3)C2)n[nH]1` (configuration not stated), the cytotoxicity at 10 µM was -7.59%.

Regarding `CN1CCN(CCCN(C)S(=O)(=O)CC2CCCCC2)CC1`, the cytotoxicity at 10 µM is -10.1%.

Consider `Cc1nc(CN2CCO[C@@H]3CN(Cc4cccs4)C[C@@H]3C2)cs1`, for which the cytotoxicity at 10 µM came out at 6.11%.

With `CCNC(=O)[C@@H]1C[C@H](n2cc(CC3CCCCC3)nn2)CN1`, the cytotoxicity at 10 µM was 1.06%.

For `Cc1cn2nc(N3CCCC3Cn3cccn3)sc2n1` (configuration not stated), the cytotoxicity at 10 µM was -18.1%.

Regarding `O=C(O)[C@@H]1CN(C(=O)c2ccc(O)cc2)C[C@H]1c1cccc(F)c1`, the cytotoxicity at 10 µM is -126%.

Consider `CC(NC(=O)NCCc1cnn(C)c1)c1ccc(Cl)s1` (configuration not stated), for which the cytotoxicity at 10 µM was -2.47%.

In the case of `COC(=O)c1cc(OC)c(OC)cc1NCc1c(C)noc1C`, the cytotoxicity at 10 µM was determined as 4%.

For the compound `Cc1n[nH]c(C)c1CCc1nc(C2CC2)n[nH]1`, the cytotoxicity at 10 µM was -12%.

On to `CC(C)c1nn(CC(=O)N2CCCCC2)c(=O)c2c1cnn2C(C)(C)C`, for which the cytotoxicity at 10 µM is -13.2%.

Consider `CCN1CCN(C(C)CNC(=O)Nc2nc3ccccc3s2)CC1` (configuration not stated), for which the cytotoxicity at 10 µM is -2.32%.

As for `CNc1cnc(CC2COCCN(Cc3ccccc3)C2)cn1` (configuration not stated), the cytotoxicity at 10 µM worked out at 10.9%.

Turning to `CCNc1ncc(C(=O)NCc2csc(-c3cnccn3)n2)cn1`, the cytotoxicity at 10 µM was found to be 0.185%.

`CCN(CC)C(=O)CSc1nc2nc(C)ccc2o1`: the cytotoxicity at 10 µM was determined as 5.73%.

Regarding `COCc1nc(C(=O)N2CCCC2c2cc(C)on2)cs1` (configuration not stated), the cytotoxicity at 10 µM was -5.83%.

For `CC(C)N1CCC(C(=O)NC[C@H]2CCc3ccccc3O2)CC1`, the cytotoxicity at 10 µM came out at 11.1%.

As to `CCCc1cc(C(=O)N(CC)Cc2ccncc2)[nH]n1`, the cytotoxicity at 10 µM was -6.52%.

On to `CC(C)(C(=O)NCC(=O)N1CCCC1)c1ccccc1F`, for which the cytotoxicity at 10 µM was determined as 2.66%.

In the case of `CCC1CN(C(=O)CN2CCN(c3nccc(OC)n3)CC2)CCO1` (configuration not stated), the cytotoxicity at 10 µM was -6.21%.

As for `Oc1cc(CN2CCC(O)(Cn3ccnc3)CC2)nc2c(Cl)cccc12`, the cytotoxicity at 10 µM was -60.8%.

As for `CCNc1cc2c(nn1)CCN(C(=O)c1cc3cccc(C)c3o1)C2`, the cytotoxicity at 10 µM was -8.06%.

For the compound `COc1ccccc1OCCCN1C(=O)CCNC1=O`, the cytotoxicity at 10 µM was -3.7%.

Regarding `CN(Cc1ccsc1)C(=O)c1cccc(F)c1`, the cytotoxicity at 10 µM is -2.45%.

As to `Cc1cc(C)c(CNC(=O)N2CCCC2C(N)=O)c(=O)[nH]1` (configuration not stated), the cytotoxicity at 10 µM is -0.241%.

For the compound `CCc1[nH]c2ccc(CNC(=O)c3cnc(N)nc3C)cc2c1C`, the cytotoxicity at 10 µM was -3.56%.

Take `Cc1cc(CNC(=O)CN2CCCC(Cn3cncn3)C2)ccc1F` (configuration not stated): the cytotoxicity at 10 µM is -9.92%.

In the case of `CCC(C)NC(=O)CS(=O)(=O)Cc1nc(-c2cccs2)no1` (configuration not stated), the cytotoxicity at 10 µM is 2.04%.

Take `CCCC(=O)Nc1cc2c(cc1OC)NC(=O)CC2c1ccc(CC)o1` (configuration not stated): the cytotoxicity at 10 µM stood at 2.01%.

`CC1(C)CCC(C(=O)N2CCCO2)c2ccccc21` (configuration not stated): the cytotoxicity at 10 µM is -0.636%.

As for `COCC1CC2(CCN(CC3CC3)CC2)CN1c1ncccn1` (configuration not stated), the cytotoxicity at 10 µM came out at 14.1%.

Take `COc1cccc(Cc2nnc(SC3CCOC3=O)o2)c1` (configuration not stated): the cytotoxicity at 10 µM is 12.9%.

As for `Cc1cc2nc(-c3ccccc3)cc(NCC3CCS(=O)(=O)C3)n2n1` (configuration not stated), the cytotoxicity at 10 µM was 1.38%.

As for `CC(=O)Nc1nccn1Cc1ccccc1Cl`, the cytotoxicity at 10 µM is -8.1%.

Take `OC1(CN2CCN(c3cccc(C(F)(F)F)c3)CC2)CNCCOC1` (configuration not stated): the cytotoxicity at 10 µM is -5.13%.

As to `O=C1CC2(CCN(CCCF)CC2)CN1Cc1cc(F)cc(F)c1`, the cytotoxicity at 10 µM is 16.3%.

Take `Cc1cccc(C(=O)N2C[C@@H](OCc3cccnc3)[C@H]3OCCC[C@@H]32)n1`: the cytotoxicity at 10 µM is -1.75%.

As to `COc1cc(N2C[C@@H]3COC[C@@H](Cc4nc(C)no4)[C@@H]3C2)ncn1`, the cytotoxicity at 10 µM was -105%.

Take `CC(=O)N1CCN(c2cc(-c3ccccc3)nc3c(C)c(C)nn23)CC1`: the cytotoxicity at 10 µM is -13.1%.

Turning to `Cc1ccc(S(=O)(=O)Nc2ccc(-n3nnn(C)c3=O)cc2)cc1`, the cytotoxicity at 10 µM is -4.1%.

For `O=C(NCc1cnc2n1CCN(Cc1ccoc1)C2)c1ccno1`, the cytotoxicity at 10 µM was -93%.

Consider `CC(NC(=O)N(C)Cc1cnn(C)c1)c1nncn1C` (configuration not stated), for which the cytotoxicity at 10 µM was -3.03%.

Regarding `CC(C)c1nc(CNC2CCN(C(=O)OC(C)(C)C)CC2)cs1`, the cytotoxicity at 10 µM is -1.72%.

With `CCn1c(C)nnc1SCCNC(=O)c1cnc(N(C)C)nc1C`, the cytotoxicity at 10 µM was 6.9%.

On to `CC1COCCN1Cc1nc(-c2cccc(Br)c2)no1` (configuration not stated), for which the cytotoxicity at 10 µM is -3.04%.

Turning to `O=C(NCC(F)F)c1cc(-c2ccccc2)nc2ncnn12`, the cytotoxicity at 10 µM was -3.37%.

For `Cc1nnc([C@@]23CCO[C@@H]2CCN(Cc2nccs2)C3)o1`, the cytotoxicity at 10 µM is -104%.

Regarding `CN(C)CC1COCCN1C(=O)C1(c2cccs2)CCCC1` (configuration not stated), the cytotoxicity at 10 µM is -9.52%.

For the compound `CCOc1cncc(NCCc2nnc3ccccn23)n1`, the cytotoxicity at 10 µM stood at 9.84%.

On to `CCCC(=O)N1CCC(c2cc3cccnc3c(O)n2)CC1`, for which the cytotoxicity at 10 µM was -3.63%.

In the case of `COc1cccc(-c2cccc(N3CCC(N[C@@H]4CCOC4)CC3)c2)c1`, the cytotoxicity at 10 µM is -12.7%.

As for `Cc1csc(N2CCN(C(=O)CCc3nccs3)CC2)n1`, the cytotoxicity at 10 µM is -3.68%.

On to `CN(C)C(=O)COCC1CN(C2CCC2)Cc2ncn(C)c21` (configuration not stated), for which the cytotoxicity at 10 µM turned out to be 14.1%.

Regarding `CC(NC(=O)N1CCc2sccc2C1)c1nncn1C` (configuration not stated), the cytotoxicity at 10 µM was -8.6%.

With `Cc1cnn(CC2CCCCN2CCS(C)(=O)=O)c1` (configuration not stated), the cytotoxicity at 10 µM is -13.7%.

As to `COCCOCC(=O)Nc1ccc(C)cc1F`, the cytotoxicity at 10 µM is -3.81%.

With `Cn1cc(CN2C[C@@H]3COC[C@]3(C(=O)NCCc3ccccc3)C2)cn1`, the cytotoxicity at 10 µM is 8.86%.

In the case of `COc1ccccc1CC1CCCN(CCC(N)=O)C1` (configuration not stated), the cytotoxicity at 10 µM was -5.06%.

On to `CCc1nc(CN2CCN(C(=O)c3csnn3)CC2)cs1`, for which the cytotoxicity at 10 µM was -9.04%.

As to `O=C1NCC(CN2CCc3onc(-c4ccc(C(F)(F)F)cc4)c3C2)O1` (configuration not stated), the cytotoxicity at 10 µM came out at 2.02%.

`COCc1ccccc1NC(=O)CCNC(=O)c1ccoc1`: the cytotoxicity at 10 µM is -3.94%.

As for `Cc1noc(C)c1CS(=O)(=O)Cc1nc(C2CC2)no1`, the cytotoxicity at 10 µM came out at 3.37%.

For `CCOC(C)c1nccn1Cc1noc(CC)n1` (configuration not stated), the cytotoxicity at 10 µM is -9.06%.

With `O=C(c1cnccn1)N1CCN2C[C@H](Oc3cccnc3)C[C@H]2C1`, the cytotoxicity at 10 µM came to 4.62%.

As for `CN1C[C@@H](NC(=O)CC(C)(C)C)C[C@H]1c1nc(-c2cnccn2)no1`, the cytotoxicity at 10 µM stood at 3.08%.

On to `Cc1ncc(S(=O)(=O)N(CC(C)C)c2cccc(O)c2)s1`, for which the cytotoxicity at 10 µM is -41.2%.

With `CC(=O)NCc1nc(Cc2cccc(Cl)c2)nn1C1CCN(C)CC1`, the cytotoxicity at 10 µM was -1.12%.

`Cc1ccnc(NC(=O)CSCc2cccnc2)c1`: the cytotoxicity at 10 µM is -42.2%.

Turning to `CS(=O)(=O)N1Cc2cnn(CC3CC3)c2C(COCC2CC2)C1` (configuration not stated), the cytotoxicity at 10 µM worked out at 9.43%.

Turning to `COCCS(=O)(=O)Nc1cc(Cl)ccn1`, the cytotoxicity at 10 µM was found to be 2.62%.

`CCN1CCN(C(=O)C2CCCc3[nH]ncc32)CC1` (configuration not stated): the cytotoxicity at 10 µM was -1.21%.

With `Cc1ccc(F)cc1-n1c(CN(C)S(C)(=O)=O)n[nH]c1=O`, the cytotoxicity at 10 µM was determined as 2.19%.

Turning to `COc1ccc(NC(=O)CCn2nc(-c3cccs3)oc2=O)cc1OC`, the cytotoxicity at 10 µM was -9.37%.

With `Cc1cc(C(=O)N(CC(C)C)CC(O)c2ccc(F)cc2)[nH]n1` (configuration not stated), the cytotoxicity at 10 µM was -10.2%.

As to `Cc1ccc(NC(=O)C2CCc3ccccc3N2)cc1` (configuration not stated), the cytotoxicity at 10 µM was -5.57%.

`CSc1ccc(C(=O)N2CC(=O)N(Cc3ccccc3)CC(O)C2)cc1` (configuration not stated): the cytotoxicity at 10 µM was -0.426%.

As to `CCCc1ncc(C(=O)N2CCOC(c3nc(C)n[nH]3)C2)s1` (configuration not stated), the cytotoxicity at 10 µM is -0.12%.

In the case of `CC(C)c1nnc2n1CCN(C(=O)c1ccc(Cn3cccc3)cc1)C2`, the cytotoxicity at 10 µM is -4.28%.

In the case of `CC(C)[C@H]1CN(S(C)(=O)=O)C[C@@H]1NC(=O)c1ccnc(N)c1`, the cytotoxicity at 10 µM was 8%.

Turning to `Cc1noc(C)c1C(=O)NCC(c1ccsc1)N(C)C` (configuration not stated), the cytotoxicity at 10 µM was -14.2%.

`CCc1cccc(OC2CN(C(=O)[C@@H](N)CCSC)C2)c1`: the cytotoxicity at 10 µM turned out to be 0.684%.

On to `CCc1cnc(CN2CCC(O)(c3cc(OC)cc(OC)c3)CC2)o1`, for which the cytotoxicity at 10 µM was -0.276%.

With `Cc1cc2occ(CC(=O)N3CCC4(CCCN(C)C4=O)C3)c2cc1Cl` (configuration not stated), the cytotoxicity at 10 µM was -4.03%.

For `Cc1c(F)cc(C(=O)NCC(F)(F)F)cc1NCC(=O)N(C)C`, the cytotoxicity at 10 µM is 10.2%.

Take `Cc1cc(CN2CCN(C(=O)C(C)C)[C@@H]3CS(=O)(=O)C[C@@H]32)ccc1F`: the cytotoxicity at 10 µM was determined as 3.41%.

On to `O=C(c1ccncc1)N1CCCC(C2=Nc3ccccc3S(=O)(=O)N2)C1` (configuration not stated), for which the cytotoxicity at 10 µM stood at 4.26%.

Turning to `O=C(COCC1CC1)Nc1ncn(CC(=O)N2CCCCCC2)n1`, the cytotoxicity at 10 µM was -11.9%.

For `CC(C)OCCSCc1nnc(-c2cccc(F)c2)o1`, the cytotoxicity at 10 µM stood at 9.45%.

`CC(C)(C)CC(=O)NCC(=O)Nc1ccn(Cc2cccnc2)n1`: the cytotoxicity at 10 µM is 15.4%.

Regarding `COC(=O)c1cc(C(=O)N2CCc3ccc(F)cc3C2C)ccn1` (configuration not stated), the cytotoxicity at 10 µM was 10.5%.

In the case of `CN(C)C(=O)CN(C)C(=O)c1cccn1CCc1ccccc1`, the cytotoxicity at 10 µM was determined as 1.17%.

For `O=C(CCCc1ccccc1)N1CCC(Nc2cccnn2)CC1`, the cytotoxicity at 10 µM was -5.89%.

In the case of `COc1ccccc1C(C)(C)NC(=O)c1ccc(F)c(NC(C)=O)c1`, the cytotoxicity at 10 µM is -142%.
